Test results published in ChEMBL document CHEMBL1165950, “Design and synthesis of new potent anticancer pyrazoles with high FLT3 kinase inhibitory selectivity” (Bioorg Med Chem, 2010).

What was measured:
Assay type in all cases: functional
OVCAR-5 [1] = test: Cytotoxicity against human OVCAR5 cells assessed as cell growth at 10 uM; settings: read-out: Activity
Procedure, shortened: (§1)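 NCI-60 screen: cells grown in RPMI 1640 with 5% FBS and 2 mM L-glutamine, plated at 5000–40,000 cells/well according to doubling time, and preincubated 24 h at 37 °C, 5% CO2. The single 10 µM dose (DMSO stock) was added, then incubated 48 h. Cells were TCA-fixed and stained with 0.4% SRB, read at 515 nm, and growth % calculated against time-zero and control plates.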

OVCAR-8 [2] = test: Cytotoxicity against human OVCAR8 cells assessed as cell growth at 100 nM after 48 hrs by sulforhodamine B assay; settings: OVCAR-8, 48 h, read-out: Activity
NCI-H522 [3] = test: Cytotoxicity against human NCI-H522 cells assessed as cell growth at 100 nM after 48 hrs by sulforhodamine B assay; settings: NCI-H522, 48 h, read-out: Activity
SN12C = test: Cytotoxicity against human SN12C cells assessed as cell growth at 0.01 uM after 48 hrs by sulforhodamine B assay; settings: read-out: Activity
T47D = test: Growth inhibition of human T47D cells after 48 hrs by sulforhodamine B assay
Procedure, shortened: (§2)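 NCI 60-cell screen, five-dose mode. Cells grown in RPMI 1640 with 5% FBS and 2 mM L-glutamine and plated at 5000-40,000 cells/well according to doubling time. After 24 h preincubation, a Tz plate was TCA-fixed. Five concentrations (10-fold or 1/2 log dilutions) were applied for 48 h at 37 °C. SRB staining read at 515 nm. IC50 taken from [(Ti-Tz)/(C-Tz)]×100 = 50.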

OVCAR-8 [4] = test: Cytotoxicity against human OVCAR8 cells assessed as cell growth at 10 uM after 48 hrs by sulforhodamine B assay; settings: OVCAR-8, 48 h, read-out: Activity
OVCAR-3 = test: Cytotoxicity against human OVCAR-3 cells assessed as cell growth at 1 uM after 48 hrs by sulforhodamine B assay; settings: OVCAR-3, 48 h, read-out: Activity
SF-295 = test: Cytotoxicity against human SF295 cells assessed as cell growth at 10 uM; settings: read-out: Activity; procedure, shortened: as §1
NCI/ADR-RES [5] = test: Cytotoxicity against human NCI/ADR-RES cells assessed as cell growth at 10 uM; settings: read-out: Activity; procedure, shortened: as §1
UACC-62 [6] = test: Cytotoxicity against human UACC62 cells assessed as cell growth at 0.001 uM after 48 hrs by sulforhodamine B assay; settings: UACC-62, 48 h, read-out: Activity
LOX IMVI [7] = test: Cytotoxicity against human LOXIMVI cells assessed as cell growth at 0.01 uM after 48 hrs by sulforhodamine B assay; settings: read-out: Activity
OVCAR-8 [8] = test: Growth inhibition of human OVCAR8 cells after 48 hrs by sulforhodamine B assay; settings: OVCAR-8, 48 h; for CC50: read-out: LC50 (the source's name); procedure, shortened: as §2
Malme-3M = test: Cytotoxicity against human MALME-3M cells assessed as cell growth at 0.01 uM after 48 hrs by sulforhodamine B assay; settings: read-out: Activity
NCI-H522 [9] = test: Cytotoxicity against human NCI-H522 cells assessed as cell growth at 0.001 uM after 48 hrs by sulforhodamine B assay; settings: NCI-H522, 48 h, read-out: Activity
[10] = Cytotoxicity against human RPMI8266 cells assessed as cell growth at 100 nM after 48 hrs by sulforhodamine B assay; settings: read-out: Activity
KM12 = test: Cytotoxicity against human KM12 cells assessed as cell growth at 10 uM after 48 hrs by sulforhodamine B assay; settings: KM12, 48 h, read-out: Activity
BT-549 = test: Cytotoxicity against human BT549 cells assessed as cell growth at 1 uM after 48 hrs by sulforhodamine B assay; settings: BT-549, 48 h, read-out: Activity
Procedure, shortened: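 NCI-60 five-dose screen. Cells were grown in RPMI 1640 with 5% FBS and 2 mM L-glutamine, plated at 5000–40,000 cells/well and preincubated for 24 h. Time-zero plates were TCA-fixed. DMSO-solubilized drug was added at five concentrations (10-fold or ½-log serial dilutions) for 48 h at 37 °C, 5% CO2. Cells were TCA-fixed, stained with 0.4% SRB and read at 515 nm. Percent growth used time-zero, control and test absorbances.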

OVCAR-8 [11] = test: Cytotoxicity against human OVCAR8 cells assessed as cell growth at 0.001 uM after 48 hrs by sulforhodamine B assay; settings: OVCAR-8, 48 h, read-out: Activity
UACC-62 [12] = test: Cytotoxicity against human UACC62 cells assessed as cell growth at 10 uM; settings: read-out: Activity; procedure, shortened: as §1
LOX IMVI [13] = test: Cytotoxicity against human LOXIMVI cells assessed as cell growth at 10 uM after 48 hrs by sulforhodamine B assay; settings: read-out: Activity
SW-620 [14] = test: Cytotoxicity against human SW620 cells assessed as cell growth at 10 uM after 48 hrs by sulforhodamine B assay; settings: SW-620, 48 h, read-out: Activity
OVCAR-5 [15] = test: Cytotoxicity against human OVCAR5 cells assessed as cell growth at 0.01 uM after 48 hrs by sulforhodamine B assay; settings: OVCAR-5, 48 h, read-out: Activity
SF-268 = test: Cytotoxicity against human SF268 cells assessed as cell growth at 10 uM after 48 hrs by sulforhodamine B assay; settings: SF-268, 48 h, read-out: Activity
SNB-19 = test: Cytotoxicity against human SNB19 cells assessed as cell growth at 10 uM after 48 hrs by sulforhodamine B assay; settings: SNB-19, 48 h, read-out: Activity
IGROV-1 = test: Cytotoxicity against human IGROV1 cells assessed as cell growth at 0.001 uM after 48 hrs by sulforhodamine B assay; settings: IGROV-1, 48 h, read-out: Activity
OVCAR-4 = test: Growth inhibition of human OVCAR4 cells after 48 hrs by sulforhodamine B assay; settings: OVCAR-4, 48 h; for CC50: read-out: LC50 (the source's name); procedure, shortened: as §2
SF-539 = test: Cytotoxicity against human SF539 cells assessed as cell growth at 10 uM; settings: read-out: Activity; procedure, shortened: as §1
NCI-H460 = test: Growth inhibition of human NCI-H460 cells after 48 hrs by sulforhodamine B assay; settings: NCI-H460, 48 h; for CC50: read-out: LC50 (the source's name); procedure, shortened: as §2
HCT-116 = test: Cytotoxicity against human HCT116 cells assessed as cell growth at 0.01 uM after 48 hrs by sulforhodamine B assay; settings: HCT-116, 48 h, read-out: Activity
M14 = test: Cytotoxicity against human M14 cells assessed as cell growth at 10 uM after 48 hrs by sulforhodamine B assay; settings: M14, 48 h, read-out: Activity
NCI-H322M = test: Cytotoxicity against human NCI-H322M cells assessed as cell growth at 10 uM after 48 hrs by sulforhodamine B assay; settings: read-out: Activity
[16] = Cytotoxicity against human Hs 578T cells assessed as cell growth at 0.001 uM after 48 hrs by sulforhodamine B assay; settings: read-out: Activity
SW-620 [17] = test: Cytotoxicity against human SW620 cells assessed as cell growth at 10 uM; settings: read-out: Activity; procedure, shortened: as §1
NCI/ADR-RES [18] = test: Cytotoxicity against human NCI/ADR-RES cells assessed as cell growth at 1 uM after 48 hrs by sulforhodamine B assay; settings: read-out: Activity

COc1cc(C)cc(-c2c(-c3ccnc(-c4ccc(C(C)=O)cc4)c3)cnn2CC#N)c1
growth at 10 µM (OVCAR-5 [1]): 95% | growth at 0.1 µM (OVCAR-8 [2]): 85% | growth at 0.1 µM (NCI-H522 [3]): 76% | growth at 0.01 µM (SN12C): 93% | GI50 (T47D): 2.42 µM | LC50 (T47D): > 100 µM | TGI (T47D): 8.02 µM | growth at 10 µM (OVCAR-8 [4]): 10% | growth at 1 µM (OVCAR-3): -10% | growth at 10 µM (SF-295): 93.2% | growth at 10 µM (NCI/ADR-RES [5]): 60.1% | growth at 0.001 µM (UACC-62 [6]): 93% | growth at 0.01 µM (LOX IMVI [7]): 105% | GI50 (OVCAR-8 [8]): 2.86 µM | TGI (OVCAR-8 [8]): > 100 µM | CC50 (OVCAR-8 [8]): > 100 µM | growth at 0.01 µM (Malme-3M): 93% | growth at 0.001 µM (NCI-H522 [9]): 86% | growth at 0.1 µM [10]: 88% | growth at 10 µM (KM12): 10% | growth at 1 µM (BT-549): 17% | growth at 0.001 µM (OVCAR-8 [11]): 103% | growth at 10 µM (UACC-62 [12]): 49.6% | growth at 10 µM (LOX IMVI [13]): 21% | growth at 10 µM (SW-620 [14]): 14% | growth at 0.01 µM (OVCAR-5 [15]): 70% | growth at 10 µM (SF-268): 23% | growth at 10 µM (SNB-19): 66% | growth at 0.001 µM (IGROV-1): 107% | GI50 (OVCAR-4): 5.13 µM | TGI (OVCAR-4): > 100 µM | CC50 (OVCAR-4): > 100 µM | growth at 10 µM (SF-539): 59.9% | GI50 (NCI-H460): 2.41 µM | CC50 (NCI-H460): > 100 µM | growth at 0.01 µM (HCT-116): 91% | growth at 10 µM (M14): 2% | growth at 10 µM (NCI-H322M): 70% | growth at 0.001 µM [16]: 95% | growth at 10 µM (SW-620 [17]): 56.1% | growth at 1 µM (NCI/ADR-RES [18]): 11%

COc1cc(C)cc(-c2nn(CC#N)cc2-c2ccc(-c3cccc(C(C)=O)c3)nc2)c1
growth at 10 µM (OVCAR-5 [1]): 91.3% | growth at 0.1 µM (OVCAR-8 [2]): 86% | growth at 0.1 µM (NCI-H522 [3]): 68% | growth at 0.01 µM (SN12C): 88% | GI50 (T47D): 2.23 µM | LC50 (T47D): > 100 µM | TGI (T47D): 8.23 µM | growth at 10 µM (OVCAR-8 [4]): -11% | growth at 1 µM (OVCAR-3): -61% | growth at 10 µM (SF-295): 16.9% | growth at 10 µM (NCI/ADR-RES [5]): -25.8% | growth at 0.001 µM (UACC-62 [6]): 94% | growth at 0.01 µM (LOX IMVI [7]): 96% | GI50 (OVCAR-8 [8]): 3.16 µM | TGI (OVCAR-8 [8]): 35.2 µM | CC50 (OVCAR-8 [8]): > 100 µM | growth at 0.01 µM (Malme-3M): 85% | growth at 0.001 µM (NCI-H522 [9]): 85% | growth at 0.1 µM [10]: 96% | growth at 10 µM (KM12): -25% | growth at 1 µM (BT-549): 5% | growth at 0.001 µM (OVCAR-8 [11]): 91% | growth at 10 µM (UACC-62 [12]): 27.2% | growth at 10 µM (LOX IMVI [13]): 6% | growth at 10 µM (SW-620 [14]): -11% | growth at 0.01 µM (OVCAR-5 [15]): 68% | growth at 10 µM (SF-268): -2% | growth at 10 µM (SNB-19): 19% | growth at 0.001 µM (IGROV-1): 106% | GI50 (OVCAR-4): 3.76 µM | TGI (OVCAR-4): > 100 µM | CC50 (OVCAR-4): > 100 µM | growth at 10 µM (SF-539): 5.94% | GI50 (NCI-H460): 2.04 µM | TGI (NCI-H460): 5.72 µM | CC50 (NCI-H460): 26.6 µM | growth at 0.01 µM (HCT-116): 93% | growth at 10 µM (M14): -43% | growth at 10 µM (NCI-H322M): -10% | growth at 0.001 µM [16]: 84% | growth at 10 µM (SW-620 [17]): 24.8% | growth at 1 µM (NCI/ADR-RES [18]): -16%
